Laboratory results published in PubChem BioAssay AID463132 (The Scripps Research Institute Molecular Screening Center, 2010).

Molecular target: Protein phosphatase methylesterase 1 (Homo sapiens) (UniProt Q9Y570)
Test: in situ PME-1 inhibition – HeLa cells, western blot, powder samples, late-stage follow-up (AID 463132)
Settings: demethylated PP2A western blot, 1 h, at 0.5 µM, stronger effect = higher value
How it was run: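 Test system: HeLa cells with endogenous PME-1 acting on PP2A; medium: FCS-supplemented medium; doses: single compound dose of 0.5 µM; timing: compound exposure of cells for 1 h at 37 °C; measured by: HRP-antibody immunoblot, chemiluminescence; read-out basis: percent inhibition of demethylated PP2A band density versus controls; control set: high DMSO cells, low empty blot region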

Chain of Protein phosphatase methylesterase 1 (Homo sapiens) (Q9Y570 whole entry, looked up): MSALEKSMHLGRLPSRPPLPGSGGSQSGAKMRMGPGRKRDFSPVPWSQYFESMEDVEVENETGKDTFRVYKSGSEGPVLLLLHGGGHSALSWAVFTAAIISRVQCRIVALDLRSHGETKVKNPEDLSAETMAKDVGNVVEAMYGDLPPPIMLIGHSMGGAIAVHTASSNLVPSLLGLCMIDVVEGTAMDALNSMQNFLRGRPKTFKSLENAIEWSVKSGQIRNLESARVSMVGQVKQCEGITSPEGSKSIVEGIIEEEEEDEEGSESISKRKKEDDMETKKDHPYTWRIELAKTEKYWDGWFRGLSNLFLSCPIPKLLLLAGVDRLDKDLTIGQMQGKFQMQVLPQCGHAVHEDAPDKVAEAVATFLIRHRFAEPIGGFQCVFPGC

With COC(=O)N1C(=O)[C@](c2ccccc2)(C2CCCC2)N1C(=O)OC the inhibition was 85%.
COC(=O)N1C(=O)[C@](c2ccccc2)(C2CCCCC2)N1C(=O)OC showed an inhibition of 85%.
